The source made the active and inactive calls. No cut-off for these calls is given here.
Legend:
HepG2 [1] = assay: Cytotoxicity against human HepG2 cells assessed as cell viability upto 40 uM after 48 hrs by MTT assay; format: cell-based; conditions: hepg2, 48 h
Summary of the method: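 HepG2 cells in DMEM/10% FBS seeded at 1×10⁵/mL and grown 24 h, then exposed to 0.1, 1, 10, 40 and 80 µM for 48 h. MTT (5 mg/mL stock) added for 4 h at 37 °C in the dark, formazan dissolved in DMSO, absorbance read at 490 nm; mean ± SD, n = 3.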

[2] = molecular target: T1, Bile acid receptor (Homo sapiens) (UniProt Q96RI1); assay: Agonist activity at human FXR in HepG2 cells assessed as nuclear translocation at 1 uM for 16 hrs by immunofluorescence analysis; format: cell-based; conditions: filed as agonist
T1 sequence (whole entry): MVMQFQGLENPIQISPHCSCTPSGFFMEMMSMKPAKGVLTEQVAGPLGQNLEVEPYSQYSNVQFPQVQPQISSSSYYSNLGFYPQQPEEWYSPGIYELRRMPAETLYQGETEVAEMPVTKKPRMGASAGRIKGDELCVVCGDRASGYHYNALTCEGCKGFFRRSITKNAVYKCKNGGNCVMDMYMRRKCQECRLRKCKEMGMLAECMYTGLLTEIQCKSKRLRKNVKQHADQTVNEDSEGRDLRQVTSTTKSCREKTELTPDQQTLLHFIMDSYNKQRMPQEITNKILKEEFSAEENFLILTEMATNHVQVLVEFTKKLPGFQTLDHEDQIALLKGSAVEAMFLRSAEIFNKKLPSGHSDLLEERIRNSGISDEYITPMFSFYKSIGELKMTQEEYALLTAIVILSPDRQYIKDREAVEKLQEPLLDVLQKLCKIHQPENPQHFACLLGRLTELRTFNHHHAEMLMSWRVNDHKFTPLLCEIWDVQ

[3] = Half life in C57BL/6J mouse at 20 mg/kg, po measured upto 24 hrs by LC-MS analysis; format: ADME, organism-based; conditions: in vivo
Summary of the method: (§1)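 Male C57BL/6J mice (22–24 g, n = 5), single oral dose 20 mg/kg in 0.5% CMC-Na PBS. Plasma sampled at 0.25, 0.5, 1, 2, 4, 8, 12 and 24 h, centrifuged, and supernatant analysed by LC-MS/MS in positive ion mode. Parameters from noncompartmental analysis; mean ± SD, n = 5.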

HepG2 [4] = assay: Upregulation of FXR level in human HepG2 cells at 1 to 10 uM for 16 hrs by Western blot analysis; format: functional, cell-based; conditions: dose 1-10 µM
Summary of the method: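 HepG2 cells treated for 16 h, washed, lysed on ice and centrifuged; protein quantified by BCA. Equal protein run on 12% SDS-PAGE and transferred to PVDF. Probed overnight at 4 °C with anti-FXR, […], anti-CYP7A1 or anti-BSEP antibody, then HRP secondary 1 h at 37 °C; ECL detection.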

[5] = Cmax in C57BL/6J mouse at 20 mg/kg, po measured upto 24 hrs by LC-MS analysis; format: ADME, organism-based; design: route oral, dose 20 mg/kg, time <=24; conditions: in vivo; summary of the method: as §1
[6] = Tmax in C57BL/6J mouse at 20 mg/kg, po measured upto 24 hrs by LC-MS analysis; format: ADME, organism-based; conditions: in vivo; summary of the method: as §1
[7] = AUC (0 to t) in C57BL/6J mouse at 20 mg/kg, po measured upto 24 hrs by LC-MS analysis; format: ADME, organism-based; design: route oral, dose 20 mg/kg, time <=24; conditions: in vivo; summary of the method: as §1

Activity [2] | half-life [3] | Cmax [5] | Tmax [6] | AUC(0-t) at 24 h [7] | Structure (SMILES) | Activity (HepG2 [1]) | Activity (HepG2 [4])
Active | – | – | – | – | CC(C)c1onc(-c2c(Cl)cccc2Cl)c1COc1ccc(/C=C/c2cccc(C(=O)O)c2)c(Cl)c1 | Non-Toxic | –
– | 10.6 h | 2350 ng/mL | 4.8 h | 36100 ng·h/mL | O=C(O)c1cccc(NC(=O)N2CCC(OCc3c(-c4ccccc4OC(F)(F)F)noc3C3CC3)CC2)c1 | Non-Toxic | Active
